From ChEMBL document CHEMBL4330085, “Peptidomimetic plasmepsin inhibitors with potent anti-malarial activity and selectivity against cathepsin D” (Eur J Med Chem, 2019)
The source made the active and inactive calls. No cut-off for these calls is given here.

Columns and labels:
Plasmepsin 4 = Plasmepsin 4 (Plasmodium falciparum, UniProt Q17SB2); experiment: Inhibition of Plasmodium falciparum plasmepsin 4 using DABCYL-Glu-Arg-Nle-Phe-Leu-Ser-Phe-Pro-EDANS as substrate preincubated for 30 mins followed by substrate addition and measured every min for 8 to 15 mins by FRET assay
Cathepsin D = Cathepsin D (Homo sapiens, UniProt P07339); experiment: Inhibition of human cathepsin D using DABCYL-Glu-Arg-Nle-Phe-Leu-Ser-Phe-Pro-EDANS as substrate preincubated for 30 mins followed by substrate addition and measured every min for 8 to 15 mins by FRET assay
Plasmodium falciparum = experiment: Antimalarial activity against blood stage form of Plasmodium falciparum 3D7 infected in erythrocytes after 96 hrs by SYBR Green I dye-based spectrophotometric analysis; format: functional, organism-based; settings: 3D7, 96 h
Summary of the method: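 P. falciparum blood-stage growth was read by SYBR Green fluorescence after a 96 h incubation (2 erythrocytic cycles). EC50 values came from triplicate samples in 2 separate biological assays, with a reference inhibitor as positive control.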

Plasmepsin I = Plasmepsin I (Plasmodium falciparum, UniProt P39898); experiment: Inhibition of Plasmodium falciparum plasmepsin 1 using DABCYL-Glu-Arg-Nle-Phe-Leu-Ser-Phe-Pro-EDANS as substrate preincubated for 30 mins followed by substrate addition and measured every min for 8 to 15 mins by FRET assay
Plasmepsin II = Plasmepsin II (Plasmodium falciparum, UniProt P46925); experiment: Inhibition of Plasmodium falciparum plasmepsin 2 using DABCYL-Glu-Arg-Nle-Phe-Leu-Ser-Phe-Pro-EDANS as substrate preincubated for 30 mins followed by substrate addition and measured every min for 8 to 15 mins by FRET assay
[1] = biological target: Plasmepsin X (Plasmodium falciparum (isolate 3D7)) (UniProt Q8IAS0); experiment: Inhibition of Plasmodium falciparum plasmepsin 10-mediated SUB1 maturation and egress assessed as enrichment of SUB1 p54 form level at 10 nM after 8 hrs by Western blot analysis
Summary of the method: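 Synchronous cultures of immature intracellular parasites were exposed for ~8 h to compound at 10 nM. Controls were vehicle (DMSO, 1% v/v) and a cGMP-dependent protein kinase inhibitor at 2 μM. Parasite extracts were analysed by Western blot with anti-SUB1 antibody, scoring the p54 and p47 forms.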

[2] = biological target: Plasmepsin X (Plasmodium falciparum (isolate 3D7)) (UniProt Q8IAS0); experiment: Inhibition of Plasmodium falciparum plasmepsin 10-mediated SUB1 maturation and egress assessed as reduction in SERA5 P50 level at 10 nM by Western blot analysis

Cathepsin D, sequence (P07339 65-162 limits assumed): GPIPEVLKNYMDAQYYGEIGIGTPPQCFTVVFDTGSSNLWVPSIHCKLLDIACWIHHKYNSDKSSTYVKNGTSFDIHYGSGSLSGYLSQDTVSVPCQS
Cathepsin D, sequence (P07339 169-412 limits assumed): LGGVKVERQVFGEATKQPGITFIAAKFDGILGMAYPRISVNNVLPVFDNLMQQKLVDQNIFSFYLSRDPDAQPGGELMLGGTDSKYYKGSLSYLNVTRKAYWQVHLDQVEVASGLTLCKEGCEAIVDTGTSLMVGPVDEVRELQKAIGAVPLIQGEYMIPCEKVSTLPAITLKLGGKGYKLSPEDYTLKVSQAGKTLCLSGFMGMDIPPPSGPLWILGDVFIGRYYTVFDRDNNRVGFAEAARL
Plasmepsin I, sequence (P39898 whole entry): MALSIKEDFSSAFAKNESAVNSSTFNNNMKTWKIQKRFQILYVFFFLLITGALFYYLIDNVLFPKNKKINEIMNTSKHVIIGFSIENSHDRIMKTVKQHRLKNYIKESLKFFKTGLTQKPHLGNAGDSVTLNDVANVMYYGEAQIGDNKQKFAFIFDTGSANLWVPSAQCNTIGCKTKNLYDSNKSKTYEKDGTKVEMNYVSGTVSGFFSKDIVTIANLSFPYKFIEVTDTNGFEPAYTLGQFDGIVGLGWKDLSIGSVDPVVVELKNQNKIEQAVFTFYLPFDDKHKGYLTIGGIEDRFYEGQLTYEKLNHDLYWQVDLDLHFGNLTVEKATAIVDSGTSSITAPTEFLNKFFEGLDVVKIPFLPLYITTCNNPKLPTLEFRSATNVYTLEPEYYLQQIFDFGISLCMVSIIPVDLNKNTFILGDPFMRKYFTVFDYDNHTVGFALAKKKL
Plasmepsin X (Plasmodium falciparum (isolate 3D7)), sequence (Q8IAS0 whole entry): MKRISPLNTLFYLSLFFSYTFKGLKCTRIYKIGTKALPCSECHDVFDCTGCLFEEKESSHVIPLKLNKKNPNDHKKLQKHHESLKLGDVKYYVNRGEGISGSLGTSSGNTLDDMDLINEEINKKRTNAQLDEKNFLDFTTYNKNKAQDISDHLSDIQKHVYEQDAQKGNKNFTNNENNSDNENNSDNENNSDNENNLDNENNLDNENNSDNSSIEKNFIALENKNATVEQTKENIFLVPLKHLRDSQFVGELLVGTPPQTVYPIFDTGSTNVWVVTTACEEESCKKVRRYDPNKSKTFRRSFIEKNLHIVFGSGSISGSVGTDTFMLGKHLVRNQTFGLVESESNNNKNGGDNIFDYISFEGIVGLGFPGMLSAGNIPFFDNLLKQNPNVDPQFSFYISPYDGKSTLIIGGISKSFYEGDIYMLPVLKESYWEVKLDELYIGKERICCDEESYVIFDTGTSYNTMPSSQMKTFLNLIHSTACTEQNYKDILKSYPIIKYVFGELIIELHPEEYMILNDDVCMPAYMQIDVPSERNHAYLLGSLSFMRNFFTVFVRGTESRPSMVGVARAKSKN
Plasmepsin 4, sequence (Q17SB2 whole entry): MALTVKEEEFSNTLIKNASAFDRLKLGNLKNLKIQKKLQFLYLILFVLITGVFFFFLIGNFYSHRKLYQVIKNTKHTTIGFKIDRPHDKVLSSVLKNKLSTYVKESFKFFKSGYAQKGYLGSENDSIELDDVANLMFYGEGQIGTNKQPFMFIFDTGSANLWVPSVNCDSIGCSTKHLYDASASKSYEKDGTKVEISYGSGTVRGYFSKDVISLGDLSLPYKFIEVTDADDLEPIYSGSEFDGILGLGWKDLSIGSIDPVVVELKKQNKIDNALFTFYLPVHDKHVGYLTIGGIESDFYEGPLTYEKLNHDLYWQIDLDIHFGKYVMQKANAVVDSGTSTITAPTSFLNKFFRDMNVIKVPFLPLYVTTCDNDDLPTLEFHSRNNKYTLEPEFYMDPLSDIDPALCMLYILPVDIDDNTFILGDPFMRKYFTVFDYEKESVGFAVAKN
Plasmepsin II, sequence (P46925 whole entry): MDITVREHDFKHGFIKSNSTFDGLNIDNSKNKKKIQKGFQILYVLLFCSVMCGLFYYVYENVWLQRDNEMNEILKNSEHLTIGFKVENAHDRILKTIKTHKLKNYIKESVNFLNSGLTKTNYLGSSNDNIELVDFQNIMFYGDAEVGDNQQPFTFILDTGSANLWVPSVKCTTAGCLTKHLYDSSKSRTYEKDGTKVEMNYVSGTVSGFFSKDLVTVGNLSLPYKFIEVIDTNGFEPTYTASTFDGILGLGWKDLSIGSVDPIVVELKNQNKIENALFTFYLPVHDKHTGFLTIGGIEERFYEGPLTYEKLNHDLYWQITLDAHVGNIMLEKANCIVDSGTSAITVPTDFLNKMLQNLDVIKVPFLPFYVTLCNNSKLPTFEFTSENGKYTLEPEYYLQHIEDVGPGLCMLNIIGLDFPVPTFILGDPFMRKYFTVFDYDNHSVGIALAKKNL

Compound	IC50 (Plasmepsin 4)	IC50 (Cathepsin D)	EC50 (Plasmodium falciparum)	IC50 (Plasmepsin I)	IC50 (Plasmepsin II)	inhibition [1]	inhibition [2]
COCCNC(=O)c1cc(C(=O)N[C@@H](Cc2ccccc2)[C@H](O)CNC(C)(C)c2cccc(OC)c2)cc(N2CCCCC2)c1	50 nM	750 nM					
COc1cccc(C(C)(C)NC[C@@H](O)[C@H](Cc2ccccc2)NC(=O)c2cc(C(=O)NCCO)cc(N3CCCCC3)c2)c1	210 nM	1420 nM					
COc1cccc(C(C)(C)NC[C@@H](O)[C@H](Cc2ccccc2)NC(=O)c2cc(C(=O)N(CC(C)C)CC(C)C)cc(N3CCCCC3)c2)c1	500 nM	1300 nM					
CCCN(CCC)C(=O)c1cc(F)cc(C(=O)N[C@@H](Cc2ccccc2)[C@H](O)CNC(C)(C)c2cccc(OC)c2)c1	50 nM	1000 nM	1.5 nM	1100 nM	1100 nM	Active	Active
CCCN(CCC)C(=O)c1cc(Cl)cc(C(=O)N[C@@H](Cc2ccccc2)[C@H](O)CNC(C)(C)c2cccc(OC)c2)c1	8 nM	96 nM					
COc1cccc(C(C)(C)NC[C@@H](O)[C@H](Cc2ccccc2)NC(=O)c2cc(C(=O)NCC3CCCCC3)cc(N3CCCCC3)c2)c1	90 nM	150 nM					
COc1cccc(C(C)(C)NC[C@@H](O)[C@H](Cc2ccccc2)NC(=O)c2cc(C(=O)NCC3CC3)cc(N3CCCCC3)c2)c1	30 nM	760 nM	1.8 nM	1800 nM	500 nM		
COCCN(CCOC)C(=O)c1cc(C(=O)N[C@@H](Cc2ccccc2)[C@H](O)CNC(C)(C)c2cccc(OC)c2)cc(N2CCCCC2)c1	37 nM	100 nM					
COc1cccc(C(C)(C)NC[C@@H](O)[C@H](Cc2ccccc2)NC(=O)c2cccc(C(=O)NCC(C)(C)C)c2)c1	76 nM	3800 nM	2 nM	5600 nM	7100 nM		
CCCN(CCC)C(=O)c1cccc(C(=O)N[C@@H](Cc2ccccc2)[C@H](O)CNC(C)(C)c2cccc(OC)c2)c1	58 nM	1150 nM	0.3 nM	3100 nM	1700 nM	Active	Active
CCCN(CCC)C(=O)c1cc(C(=O)N[C@@H](Cc2ccccc2)[C@H](O)CNC(C)(C)c2cccc(OC)c2)cc(C(F)(F)F)c1	15 nM	67 nM					
COc1cccc(C(C)(C)NC[C@@H](O)[C@H](Cc2ccccc2)NC(=O)c2cccc(C(=O)NCCC(F)(F)F)c2)c1	150 nM	4900 nM	6 nM	10300 nM	10400 nM		
COc1cccc(C(C)(C)NC[C@@H](O)[C@H](Cc2ccccc2)NC(=O)c2cc(C(=O)NCCC(F)(F)F)cc(N3CCCCC3)c2)c1	24 nM	580 nM	2 nM	2500 nM	2200 nM		
COc1cccc(C(C)(C)NC[C@@H](O)[C@H](Cc2ccccc2)NC(=O)c2cc(C(=O)NCC(C)(C)C)cc(N3CCCCC3)c2)c1	27 nM	400 nM	6 nM	2000 nM	850 nM		
COc1cccc(C(C)(C)NC[C@@H](O)[C@H](Cc2ccccc2)NC(=O)c2cc(C(=O)NCc3ccccc3)cc(N3CCCCC3)c2)c1	38 nM	220 nM					
COc1cccc(C(C)(C)NC[C@@H](O)[C@H](Cc2ccccc2)NC(=O)c2cc(C(=O)NCC(C)(C)O)cc(N3CCCCC3)c2)c1	100 nM	1660 nM					
COc1cccc(C(C)(C)NC[C@@H](O)[C@H](Cc2ccccc2)NC(=O)c2cc(C(=O)NC(C)(C)CO)cc(N3CCCCC3)c2)c1	120 nM	1460 nM					
CCCN(CCC)C(=O)c1cc(C#N)cc(C(=O)N[C@@H](Cc2ccccc2)[C@H](O)CNC(C)(C)c2cccc(OC)c2)c1	59 nM	560 nM					
COc1cccc(C(C)(C)NC[C@@H](O)[C@H](Cc2ccccc2)NC(=O)c2cc(C(=O)NCC(C)(C)OC)cc(N3CCCCC3)c2)c1	48 nM	2100 nM	2 nM	7400 nM	5400 nM		
COc1cccc(C(C)(C)NC[C@@H](O)[C@H](Cc2ccccc2)NC(=O)c2cc(C(=O)N(CCC(F)(F)F)CCC(F)(F)F)cc(N3CCCCC3)c2)c1	210 nM	120 nM					
COc1cccc(C(C)(C)NC[C@@H](O)[C@H](Cc2ccccc2)NC(=O)c2cc(C(=O)NCCCO)cc(N3CCCCC3)c2)c1	93 nM	2250 nM					
CCCN(CCC)C(=O)c1cc(C)cc(C(=O)N[C@@H](Cc2ccccc2)[C@H](O)CNC(C)(C)c2cccc(OC)c2)c1	23 nM	210 nM					
COc1cccc(C(C)(C)NC[C@@H](O)[C@H](Cc2ccccc2)NC(=O)c2cc(C(=O)N(C)C)cc(N3CCCCC3)c2)c1	87 nM	500 nM					
COc1cccc(C(C)(C)NC[C@@H](O)[C@H](Cc2ccccc2)NC(=O)c2cc(C(=O)NCCOC(C)(C)C)cc(N3CCCCC3)c2)c1	31 nM	150 nM					
CCN(CC)C(=O)c1cc(C(=O)N[C@@H](Cc2ccccc2)[C@H](O)CNC(C)(C)c2cccc(OC)c2)cc(N2CCCCC2)c1	14 nM	250 nM	1.5 nM	800 nM	160 nM	Active	
COc1cccc(C(C)(C)NC[C@@H](O)[C@H](Cc2ccccc2)NC(=O)c2cc(C(=O)N(CCO)CCO)cc(N3CCCCC3)c2)c1	68 nM	270 nM					
CCCN(CCC)C(=O)c1cc(C(=O)N[C@@H](Cc2ccccc2)[C@H](O)CNC(C)(C)c2cccc(OC)c2)cc(C(=O)N(CCC)CCC)c1	18 nM	700 nM	6 nM	780 nM	270 nM		
COc1cccc(C(C)(C)NC[C@@H](O)[C@H](Cc2ccccc2)NC(=O)c2cc(C(=O)NCCN(C)C)cc(N3CCCCC3)c2)c1	360 nM	4800 nM					
